Published values collected from several papers.
Target: Dual specificity tyrosine-phosphorylation-regulated kinase 1B (DYRK1B, Homo sapiens, UniProt Q9Y463)
Technique: competition with immobilised ligand

| SMILES | effect on | tested at | remaining binding [%] |
| --- | --- | --- | --- |
| O=C(N[C@H]1CCCCC/C=C\C2C[C@@]2(C(=O)O)NC(=O)[C@@H]2C[C@@H](Oc3ccncc3)CN2C1=O)OC1CCCC1 (stereo partly drawn) | cell-free assay | 1 µM | 46 |
| Cc1cnc(Nc2ccc(C(=O)N3CCC(N4CCCC4)CC3)cc2)nc1-c1cc2ccccc2s1 | binding | 1 µM | 43 |
| C[C@@H](c1ccc(-n2cnc3c(N)ncnc32)cc1)N1CCc2nn(C)c(Cc3ccccc3)c2C1=O | binding | 0.1 µM | 91 |
| CNCc1ccccc1-c1csc([C@H](C)Nc2nc(C)nc3cc(OC)c(OC)cc23)c1 | cell-free assay | 1 µM | 55 |
| COc1cnc(Nc2cccc(S(N)(=O)=O)c2)nc1N1CCN(c2ccccc2)C(=O)C1 | binding | 1 µM | 91 |
| COC(=O)Nc1nc2ccc(C(=O)c3ccccc3)cc2[nH]1 | cell-free assay | 10 µM | 5.6 |
| O=C(NCCCN1CCOCC1)c1ccc(Nc2nccc(-c3cc4ccccc4s3)n2)cc1 | binding | 1 µM | 92 |
| C=CC(=O)N1CCC(C(=O)NCC(=O)N2CCN(c3nc(-c4cnc(N)nc4C(F)F)nc(N4CCOCC4)n3)CC2)CC1 | binding | 1 µM | 98 |
| CN(CCCC(F)(F)F)c1nccc(-c2cnn3ncccc23)n1 | binding | 1 µM | 39 |
| COc1ncc2cc3ccccc3nc2c1C#N | cell-free assay | 5 µM | 81 |
| Cc1cc(-n2nc(Cc3cc(F)cc(C(F)(F)F)c3)nc2C)ccc1C(N)=O | cell-free assay | 1 µM | 100 |
| CNC(=O)[C@@H]1CC[C@@H](n2c(-c3ccc4cnccc4c3)nc3ccc(C(=O)NCc4cccc(C(N)=O)c4)cc32)C1 | binding | 1 µM | 45 |
| O=C(Nc1c[nH]nc1C(=O)NC1CCNCC1)c1cc(F)cc(F)c1 | binding | 1 µM | 100 |
| COc1ccc2c(c1)O[C@H](c1ccc(OC)c(OC)c1)C[C@@H]2NC(=O)C1(c2ccc3c(c2)OC(F)(F)O3)CC1 | cell-free assay | 1 µM | 91 |
| O=C(c1ccc(Nc2ncc(Cl)c(-c3ccc(Cl)s3)n2)cc1)N1CCC(N2CCCC2)CC1 | binding | 1 µM | 33 |
